Measurements taken from publication PMC3954597 (Biochemistry, 2014).

Key:
Type in all cases: biochemical
PTPD2 = target: T1, PTPD2 (Homo sapiens, UniProt Q15678); experiment: PTP assay, PTPD2; details: for Km / kcat / kcat/KM x10^6: catalytic domain, 100 mM HEPES pH 7.4, monitored at 282 nm
T1 sequence (Q15678 876-1187): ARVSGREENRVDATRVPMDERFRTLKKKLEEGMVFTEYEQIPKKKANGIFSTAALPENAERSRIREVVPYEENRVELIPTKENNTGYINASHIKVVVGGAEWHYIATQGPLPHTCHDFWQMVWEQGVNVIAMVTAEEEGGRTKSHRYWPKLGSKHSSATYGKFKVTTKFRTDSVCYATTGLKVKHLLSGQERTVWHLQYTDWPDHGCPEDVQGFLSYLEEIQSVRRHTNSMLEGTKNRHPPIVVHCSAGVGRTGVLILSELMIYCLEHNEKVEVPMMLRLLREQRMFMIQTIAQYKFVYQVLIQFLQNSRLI
Summary of the method: (§1)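 His-tagged catalytic domains were made in E. coli: PTPD2 aa 876–1187 and PTPRC aa 620–1236 with N-terminal tags, PTPD1 aa 875–1174 and SHP-2 aa 199–593 with C-terminal tags. Enzyme was added at 0.5–20000 nM final. A282 (Δε 1102 M−1 cm−1) was followed. Constants came from Michaelis–Menten fits of initial rates (<60 s), or from fits of progress curves run to substrate depletion.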

PTPD1 = target: T2, PTPD1 (Homo sapiens, UniProt Q16825); experiment: PTP assay, PTPD1
T2 sequence (Q16825 875-1174): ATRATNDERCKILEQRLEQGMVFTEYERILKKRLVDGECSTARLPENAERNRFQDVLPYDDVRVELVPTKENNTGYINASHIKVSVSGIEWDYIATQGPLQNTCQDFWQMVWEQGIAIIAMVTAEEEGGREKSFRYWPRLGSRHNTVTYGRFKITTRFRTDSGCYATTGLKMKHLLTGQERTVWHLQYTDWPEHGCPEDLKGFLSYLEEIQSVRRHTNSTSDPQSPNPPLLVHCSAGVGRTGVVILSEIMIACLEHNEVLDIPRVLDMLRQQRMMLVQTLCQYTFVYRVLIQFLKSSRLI
Summary of the method: as §1

PTP1B = target: T3, PTP1B (Homo sapiens, UniProt P18031); experiment: PTP assay, wild-type PTP1B; details: for kcat/KM x10^6: WT catalytic domain aa 1–321, 100 mM HEPES pH 7.4, monitored at 282 nm
T3 sequence (P18031 1-321): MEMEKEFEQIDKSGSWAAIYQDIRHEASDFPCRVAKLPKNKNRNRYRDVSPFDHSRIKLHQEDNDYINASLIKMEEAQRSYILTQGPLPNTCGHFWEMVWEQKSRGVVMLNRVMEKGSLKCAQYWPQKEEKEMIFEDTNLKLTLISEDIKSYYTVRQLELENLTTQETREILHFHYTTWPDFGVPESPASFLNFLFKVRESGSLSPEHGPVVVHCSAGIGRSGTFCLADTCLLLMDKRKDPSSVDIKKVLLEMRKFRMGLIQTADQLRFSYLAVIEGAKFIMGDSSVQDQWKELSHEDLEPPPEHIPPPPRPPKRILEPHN
Summary of the method: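 E. coli-expressed catalytic domains were used: wild-type, R24M or R47E PTP1B (aa 1–321), and SHP-1 (aa 205–595). Reactions started with PTP (0.5–20000 nM final) and dephosphorylation was monitored continuously at 282 nm. kcat, KM and kcat/KM came from initial-rate fits (Michaelis–Menten, or V = kcat[E][S]/KM when KM >> [S]) or from fits of progress curves.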

PTPRC = target: T4, PTPRC (Homo sapiens, UniProt P08575); experiment: PTP assay, PTPRC; details: for Km / kcat / kcat/KM x10^6: catalytic domain, 100 mM HEPES pH 7.4, monitored at 282 nm
T4 sequence (P08575 620-1236): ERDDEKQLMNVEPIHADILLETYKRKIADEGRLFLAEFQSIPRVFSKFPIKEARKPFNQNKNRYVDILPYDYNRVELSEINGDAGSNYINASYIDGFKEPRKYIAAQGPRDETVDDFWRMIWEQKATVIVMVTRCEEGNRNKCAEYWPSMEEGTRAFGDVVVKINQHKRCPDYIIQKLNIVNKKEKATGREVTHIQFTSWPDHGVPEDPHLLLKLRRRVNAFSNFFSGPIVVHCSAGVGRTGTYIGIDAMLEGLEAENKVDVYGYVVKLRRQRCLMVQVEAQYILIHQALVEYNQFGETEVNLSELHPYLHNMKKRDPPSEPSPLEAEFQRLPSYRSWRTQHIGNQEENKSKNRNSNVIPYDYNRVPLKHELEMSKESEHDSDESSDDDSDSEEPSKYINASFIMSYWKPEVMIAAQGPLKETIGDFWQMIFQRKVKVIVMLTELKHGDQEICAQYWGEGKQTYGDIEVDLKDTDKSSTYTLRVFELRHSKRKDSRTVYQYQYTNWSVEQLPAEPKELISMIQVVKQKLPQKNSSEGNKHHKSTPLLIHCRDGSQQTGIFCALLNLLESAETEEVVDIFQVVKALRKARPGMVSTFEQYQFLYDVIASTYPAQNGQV
Summary of the method: as §1

PTP-PEST = target: T5, PTP-PEST (Homo sapiens, UniProt Q05209); experiment: PTP assay with pY peptide substrates, PTP-PEST; details: for Km / kcat / kcat/KM x10^6: catalytic domain, 100 mM HEPES pH 7.4, monitored at 282 nm
T5 sequence (Q05209 5-300): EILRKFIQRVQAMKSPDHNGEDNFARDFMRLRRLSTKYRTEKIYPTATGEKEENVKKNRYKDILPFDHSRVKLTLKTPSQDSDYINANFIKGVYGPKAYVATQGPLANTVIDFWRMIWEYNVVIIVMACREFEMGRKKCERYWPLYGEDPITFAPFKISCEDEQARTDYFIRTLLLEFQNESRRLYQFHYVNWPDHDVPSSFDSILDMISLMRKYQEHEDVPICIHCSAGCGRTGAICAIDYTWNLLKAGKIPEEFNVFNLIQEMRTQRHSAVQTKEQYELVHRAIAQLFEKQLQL

PTPH1 = target: T6, PTPH1 (Homo sapiens, UniProt P26045); experiment: PTP assay, PTPH1; details: for Km / kcat / kcat/KM x10^6: catalytic domain, 100 mM HEPES pH 7.4, monitored at 282 nm
T6 sequence (P26045 628-909): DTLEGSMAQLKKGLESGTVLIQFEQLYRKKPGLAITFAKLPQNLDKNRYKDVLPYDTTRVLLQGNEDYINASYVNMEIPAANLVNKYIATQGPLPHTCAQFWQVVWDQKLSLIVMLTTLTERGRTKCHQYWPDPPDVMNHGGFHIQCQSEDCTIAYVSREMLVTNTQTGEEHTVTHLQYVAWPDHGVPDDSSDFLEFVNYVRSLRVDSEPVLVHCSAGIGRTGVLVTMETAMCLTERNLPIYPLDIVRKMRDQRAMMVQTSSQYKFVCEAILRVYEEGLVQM

[1] = kcat/KM of neutral peptide over basic Ac-YRKRFpYRYKF-NH2
[2] = catalytic domain, 100 mM HEPES pH 7.4, monitored at 282 nm
[3] = kcat/KM of acidic peptide over basic Ac-YRKRFpYRYKF-NH2
[4] = kcat/KM of acidic peptide over neutral Ac-SASASpYSASA-NH2

Row | Substance | Km (PTPD2) [µM] | kcat (PTPD2) [s⁻¹] | kcat/KM x10^6 (PTPD2) | kcat/KM x10^6 (PTPD1; [2]) | kcat/KM x10^6 (PTP1B) | Km (PTPRC) [µM] | kcat (PTPRC) [s⁻¹] | kcat/KM x10^6 (PTPRC) | Km (PTP-PEST) [µM] | kcat (PTP-PEST) [s⁻¹] | kcat/KM x10^6 (PTP-PEST) | Km (PTPH1) [µM] | kcat (PTPH1) [s⁻¹] | kcat/KM x10^6 (PTPH1) | further results
1 | Ac-SASASpYSASA-NH2 | 9.4 ± 0.4 | 0.12 ± 0.006 | 0.013 x10^6 M^−1 s^−1 | 0.0000038 x10^6 M^−1 s^−1 | 2.3 x10^6 M^−1 s^−1 | 170 ± 20 | 340 ± 50 | 2.0 x10^6 M^−1 s^−1 | 800 ± 10 | 160 ± 2 | 0.20 x10^6 M^−1 s^−1 | 5.8 ± 0.7 | 2.5 ± 0.2 | 0.44 x10^6 M^−1 s^−1 | Neutral/Basic ratio of kcat/KM values (PTPD2; [1]): 160; Neutral/Basic ratio of kcat/KM values (PTPD1; [1]): 0.7; kcat/KM x 10^7 (PTP1B; WT PTP1B aa 1–321, pH 7.4): 0.23 x 10^7 M^−1 s^−1; Neutral/Basic ratio of kcat/KM values (PTP1B; [1]): 61; Neutral/Basic ratio of kcat/KM values (PTPRC; [1]): 41
2 | Ac-YDEDFpYDYEF-NH2 | 0.7 ± 0.09 | 0.073 ± 0.003 | 0.11 x10^6 M^−1 s^−1 | 0.0012 x10^6 M^−1 s^−1 | 55 x10^6 M^−1 s^−1 | 7 ± 0.9 | 300 ± 20 | 43 x10^6 M^−1 s^−1 | 2.2 ± 0.5 | 470 ± 10 | 220 x10^6 M^−1 s^−1 | 0.28 ± 0.02 | 2.4 ± 0.06 | 8.8 x10^6 M^−1 s^−1 | Acidic/Basic ratio of kcat/KM values (PTPD2; [3]): 1300; Acidic/Neutral ratio of kcat/KM values (PTPD2; [4]): 8; Km (PTPD1; [2]): 26 ± 5 µM; kcat (PTPD1; [2]): 0.032 ± 0.005 s⁻¹; Acidic/Basic ratio of kcat/KM values (PTPD1; [3]): 220; Acidic/Neutral ratio of kcat/KM values (PTPD1; [4]): 330; Acidic/Basic ratio of kcat/KM values (PTP1B; [3]): 1500; Acidic/Neutral ratio of kcat/KM values (PTP1B; [4]): 24; Acidic/Basic ratio of kcat/KM values (PTPRC; [3]): 880; Acidic/Neutral ratio of kcat/KM values (PTPRC; [4]): 22; Acidic/Basic ratio of kcat/KM values (PTP-PEST; [3]): 150000; Acidic/Neutral ratio of kcat/KM values (PTP-PEST; [4]): 1100; Acidic/Basic ratio of kcat/KM values (PTPH1; [3]): 2600; Acidic/Neutral ratio of kcat/KM values (PTPH1; [4]): 20
3 | Ac-YRKRFpYRYKF-NH2 |  |  | 0.000082 x10^6 M^−1 s^−1 | 0.0000057 x10^6 M^−1 s^−1 | 0.037 x10^6 M^−1 s^−1 |  |  | 0.049 x10^6 M^−1 s^−1 |  |  | 0.0015 x10^6 M^−1 s^−1 |  |  | 0.0033 x10^6 M^−1 s^−1 | 
